Assay results gathered from unrelated publications.
Compare with care: the assays were run in different laboratories.
Target: STE20/SPS1-related proline-alanine-rich protein kinase (STK39, Homo sapiens, UniProt Q9UEW8)

O=C(Nc1cccnn1)N1CCC(=Cc2cccc(Oc3ccc(C(F)(F)F)cn3)c2)CC1
remaining binding (cell-free assay, competition with immobilised ligand; 1 µM): 100%

c1cnn2ncc(-c3ccnc(N4CCC45COC5)n3)c2c1
remaining binding (binding; 1 µM): 41%

CCN1CCN(Cc2ccc(C(=O)Nc3ccc(C)c(Oc4ccc5c(c4)CC(=O)N5)c3)cc2C(F)(F)F)CC1
remaining binding (binding, competition with immobilised ligand; 1 µM): 68%

CCCOc1ccc([C@@H]2[C@@H](C(=O)O)[C@H](c3ccc4c(c3)OCO4)CN2CC(=O)Nc2c(CC)cccc2CC)cc1
remaining binding (cell-free assay, competition with immobilised ligand; 1 µM): 78%

Cc1cnn2ncc(-c3ccnc(N(C)C)n3)c2c1
remaining binding (binding; 1 µM): 100%

O=C(c1ccc(Nc2nccc(-c3cc4ccccc4s3)n2)cc1)N1CCC(N2CCCC2)CC1
remaining binding (binding, competition with immobilised ligand; 1 µM): 85%

FC(F)(F)c1ccc2c(c1)nc(-c1cccnc1)n2C1CC1
remaining binding (cell-free assay, competition with immobilised ligand; 1 µM): 100%

CN(C)c1nccc(-c2cnc3ncccn23)n1
remaining binding (binding; 1 µM): 51%

FC(F)(F)Oc1cccc(-c2cnc3ccc(-c4ccncc4)nn23)c1
remaining binding (binding, competition with immobilised ligand; 5 µM): 83%

Cn1nc(C(F)(F)F)cc1-c1cnc(N2CCc3cc(S(=O)(=O)Nc4c(F)cc(Cl)cc4F)cc(N4CCCC4=O)c32)nc1
remaining binding (cell-free assay, competition with immobilised ligand; 1 µM): 91%

CNC(=O)[C@@H]1CC[C@@H](n2c(-c3ccc4cnccc4c3)nc3ccc(C(=O)NCc4cccc(C(N)=O)c4)cc32)C1
remaining binding (binding, competition with immobilised ligand; 1 µM): 100%

C[C@@H]1CCN(c2nccc(-c3cnn4ncccc34)n2)C1
remaining binding (binding; 1 µM): 59%

O=C1NC(c2ccccn2)Sc2ccccc21 (stereo not drawn)
remaining binding (cell-free assay, competition with immobilised ligand; 1 µM): 89%

F[C@@H]1CCN(c2nccc(-c3cnn4ncccc34)n2)C1
remaining binding (binding; 1 µM): 57%

O=C(NCCCN1CCOCC1)c1ccc(Nc2ncc(Cl)c(-c3ccc(Cl)s3)n2)cc1
remaining binding (binding, competition with immobilised ligand; 1 µM): 54%

Cc1nc(C2CCN(C(=O)c3ccc(OC(F)(F)F)cc3N)CC2)c2ncc(N3CCN(C)CC3)cc2n1
remaining binding (cell-free assay, competition with immobilised ligand; 1 µM): 100%

C=CC(=O)N1CCC(C(=O)NCC(=O)N2CCN(c3nc(-c4cnc(N)nc4C(F)F)nc(N4CCOCC4)n3)CC2)CC1
remaining binding (binding, competition with immobilised ligand; 1 µM): 76%

CN(c1nccc(-c2cnn3ncccc23)n1)C1CC1
remaining binding (binding; 1 µM): 100%

O=C(c1ccc(Nc2ncc(Cl)c(-c3ccc(Cl)s3)n2)cc1)N1CCC(N2CCCC2)CC1
remaining binding (binding, competition with immobilised ligand; 1 µM): 48%

COc1cnc(Nc2cccc(S(N)(=O)=O)c2)nc1N1CCN(c2ccccc2)C(=O)C1
remaining binding (binding, competition with immobilised ligand; 1 µM): 99%

O=C(Nc1c[nH]nc1C(=O)NC1CCNCC1)c1cc(F)cc(F)c1
remaining binding (binding, competition with immobilised ligand; 1 µM): 67%
